In ChEMBL document CHEMBL3098060, “Antitumor potential of conjugable valinomycins bearing hydroxyl sites: in vitro studies” (ACS Med Chem Lett, 2013):
The source made the active and inactive calls. No cut-off for these calls is given here.

How the values were obtained:
A2780 [1] = assay: Cytotoxicity against human A2780 cells assessed as cell survival at 0.0001 to 10 uM by MTT assay; type: functional, cell-based; settings: TDE = time-dependent effect
Procedure, shortened: (§1)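 Cells seeded at 10,000 per well and treated with 0.0001–10 μM. Incubated at 37 °C in CO2 for 24, 48 or 72 h. Viable cells measured by MTT conversion. Time course shown at a fixed 0.01 μM.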

C6 [2] = assay: Cytotoxicity against rat C6 cells assessed as cell survival after 24 to 72 hrs by MTT assay; type: functional, cell-based; procedure, shortened: as §1
C6 [3] = assay: Cytotoxicity against rat C6 cells assessed as cell survival at 0.0001 to 10 uM by MTT assay; type: functional, cell-based; settings: TDE = time-dependent effect; procedure, shortened: as §1
C6 [4] = assay: Cytotoxicity against rat C6 cells after 72 hrs by MTT assay; type: functional, cell-based; settings: C6, 72 h
Procedure, shortened: (§2)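 Cells exposed to 0.0001–10 μM for 72 h. Viability by MTT conversion, expressed as % of cells viable. IC50 taken as the concentration giving 50% inhibition of survival, from concentration–viability profiles. Three independent experiments, each in duplicate, averaged.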

MCF7 [5] = assay: Cytotoxicity against human MCF7 cells after 72 hrs by MTT assay; type: functional, cell-based; settings: MCF7, 72 h; procedure, shortened: as §2
HepG2 [6] = assay: Cytotoxicity against human HepG2 cells after 72 hrs by MTT assay; type: functional, cell-based; settings: HepG2, 72 h; procedure, shortened: as §2
A2780 [7] = assay: Cytotoxicity against human A2780 cells after 72 hrs by MTT assay; type: functional, cell-based; settings: A2780, 72 h; procedure, shortened: as §2
C6 [8] = assay: Induction of apoptosis in rat C6 cells assessed as fragmentation of mitochondrial network at 50 nM after 72 hrs by MitoTracker Red CMXRos staining-based fluorescence microscopy; type: functional, cell-based
Procedure, shortened: (§3)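 C6 glioma cells seeded at 100,000 per well and treated 72 h at 37 °C, 5% CO2, with 50 nM or 1 μM depending on compound. Mitochondria stained with 25 nM MitoTracker Red CMXRos and network morphology imaged against untreated controls. Over 10 cells examined per experiment, 3 independent experiments.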

MCF7 [9] = assay: Induction of mitochondrial membrane depolarization in human MCF7 cells after 72 hrs by JC-1 staining-based FACS flow cytometric analysis (reference value: 1%); type: functional
MCF7 [10] = assay: Cell cycle arrest in human MCF7 cells assessed as accumulation at G2/M phase at 5 uM after 24 hrs by propidium iodide staining-based FACS flow cytometric analysis (reference value: 25.92%); type: functional
MCF7 [11] = assay: Cell cycle arrest in human MCF7 cells assessed as accumulation at S phase at 5 uM after 24 hrs by propidium iodide staining-based FACS flow cytometric analysis (reference value: 9.74%); type: functional
MCF7 [12] = assay: Cell cycle arrest in human MCF7 cells assessed as accumulation at G0/G1 phase at 5 uM after 24 hrs by propidium iodide staining-based FACS flow cytometric analysis (reference value: 64.34%); type: functional
HepG2 [13] = assay: Cytotoxicity against human HepG2 cells assessed as cell survival at 0.0001 to 10 uM by MTT assay; type: functional, cell-based; settings: TDE = time-dependent effect; procedure, shortened: as §1
HepG2 [14] = assay: Cytotoxicity against human HepG2 cells assessed as cell survival after 24 to 72 hrs by MTT assay; type: functional, cell-based; procedure, shortened: as §1
MCF7 [15] = assay: Cytotoxicity against human MCF7 cells assessed as cell survival after 24 to 72 hrs by MTT assay; type: functional, cell-based; procedure, shortened: as §1
MCF7 [16] = assay: Cytotoxicity against human MCF7 cells assessed as cell survival at 0.0001 to 10 uM by MTT assay; type: functional, cell-based; settings: TDE = time-dependent effect; procedure, shortened: as §1
A2780 [17] = assay: Cytotoxicity against human A2780 cells assessed as cell survival after 24 to 72 hrs by MTT assay; type: functional, cell-based; procedure, shortened: as §1
C6 [18] = assay: Induction of apoptosis in rat C6 cells assessed as fragmentation of mitochondrial network at 1 uM after 72 hrs by MitoTracker Red CMXRos staining-based fluorescence microscopy; type: functional, cell-based; procedure, shortened: as §3
MCF7 [19] = assay: Cell cycle arrest in human MCF7 cells assessed as accumulation at G2/M phase at 0.05 uM after 24 hrs by propidium iodide staining-based FACS flow cytometric analysis (reference value: 25.92%); type: functional
MCF7 [20] = assay: Cell cycle arrest in human MCF7 cells assessed as accumulation at S phase at 0.05 uM after 24 hrs by propidium iodide staining-based FACS flow cytometric analysis (reference value: 9.74%); type: functional
MCF7 [21] = assay: Cell cycle arrest in human MCF7 cells assessed as accumulation at G0/G1 phase at 0.05 uM after 24 hrs by propidium iodide staining-based FACS flow cytometric analysis (reference value: 64.34%); type: functional
C6 [22] = assay: Selectivity ratio of IC50 for human MCF7 cells to IC50 for rat C6 cells; type: functional
Procedure, shortened: (§4)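 Ratio of two 72 h IC50 values, each from the same MTT viability assay. A2780, MCF-7, HepG2 and rat C6 glioma cells were treated at 0.0001–10 μM. Percent viability was calculated and IC50 taken as the concentration giving 50% survival inhibition. Means are from three independent experiments run in duplicate.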

HepG2 [23] = assay: Selectivity ratio of IC50 for human MCF7 cells to IC50 for human HepG2 cells; type: functional; procedure, shortened: as §4
A2780 [24] = assay: Selectivity ratio of IC50 for human A2780 cells to IC50 for rat C6 cells; type: functional; procedure, shortened: as §4
A2780 [25] = assay: Selectivity ratio of IC50 for human A2780 cells to IC50 for human HepG2 cells; type: functional; procedure, shortened: as §4

CC(C)[C@@H]1NC(=O)[C@H](C)OC(=O)[C@@H](C(C)C)NC(=O)[C@@H](C(C)C)OC(=O)[C@H](C(C)(C)O)NC(=O)[C@H](C)OC(=O)[C@@H](C(C)C)NC(=O)[C@@H](C(C)C)OC(=O)[C@H](C(C)C)NC(=O)[C@H](C)OC(=O)[C@@H](C(C)C)NC(=O)[C@@H](C(C)C)OC1=O
Activity (A2780 [1]): tde
Activity (C6 [2]): Dose-dependent effect
Activity (C6 [3]): tde
IC50 (C6 [4]): 2.9 nM
IC50 (MCF7 [5]): 3910 nM
IC50 (HepG2 [6]): 4.9 nM
IC50 (A2780 [7]): 2510 nM
Activity (C6 [8]): Active
Activity (MCF7 [9]): 15.6%
Activity (MCF7 [10]): 16.9%
Activity (MCF7 [11]): 25.57%
Activity (MCF7 [12]): 57.53%
Activity (HepG2 [13]): tde
Activity (HepG2 [14]): Dose-dependent effect
Activity (MCF7 [15]): Dose-dependent effect
Activity (MCF7 [16]): tde
Activity (A2780 [17]): Dose-dependent effect

CC(C)[C@@H]1NC(=O)[C@H](C)OC(=O)[C@@H](C(C)C)NC(=O)[C@@H](C(C)(C)O)OC(=O)[C@H](C(C)C)NC(=O)[C@H](C)OC(=O)[C@@H](C(C)C)NC(=O)[C@@H](C(C)C)OC(=O)[C@H](C(C)C)NC(=O)[C@H](C)OC(=O)[C@@H](C(C)C)NC(=O)[C@@H](C(C)C)OC1=O
Activity (C6 [3]): tde
IC50 (C6 [4]): 175 nM
IC50 (MCF7 [5]): > 10000 nM
IC50 (HepG2 [6]): 197 nM
IC50 (A2780 [7]): > 10000 nM
Activity (C6 [18]): Active
Activity (MCF7 [9]): 8.9%
Activity (MCF7 [10]): 19.76%
Activity (MCF7 [11]): 24.6%
Activity (MCF7 [12]): 55.63%

CC(C)[C@@H]1NC(=O)[C@H](C)OC(=O)[C@@H](C(C)C)NC(=O)[C@@H](C(C)C)OC(=O)[C@H](C(C)C)NC(=O)[C@H](C)OC(=O)[C@@H](C(C)(C)O)NC(=O)[C@@H](C(C)C)OC(=O)[C@H](C(C)C)NC(=O)[C@H](C)OC(=O)[C@@H](C(C)C)NC(=O)[C@@H](C(C)C)OC1=O
Activity (A2780 [1]): tde
Activity (C6 [2]): Dose-dependent effect
Activity (C6 [3]): tde
IC50 (C6 [4]): 2.4 nM
IC50 (MCF7 [5]): 3850 nM
IC50 (HepG2 [6]): 4.3 nM
IC50 (A2780 [7]): 4530 nM
Activity (C6 [8]): Active
Activity (MCF7 [9]): 12.1%
Activity (MCF7 [19]): 21.49%
Activity (MCF7 [20]): 23.07%
Activity (MCF7 [21]): 55.44%
Activity (HepG2 [13]): tde
Activity (HepG2 [14]): Dose-dependent effect
Activity (MCF7 [15]): Dose-dependent effect
Activity (MCF7 [16]): tde
Activity (A2780 [17]): Dose-dependent effect

CC(C)[C@@H]1NC(=O)[C@H](C)OC(=O)[C@@H](C(C)C)NC(=O)[C@@H](C(C)C)OC(=O)[C@H](C(C)C)NC(=O)[C@H](C)OC(=O)[C@@H](C(C)C)NC(=O)[C@@H](C(C)C)OC(=O)[C@H](C(C)C)NC(=O)[C@H](C)OC(=O)[C@@H](C(C)C)NC(=O)[C@@H](C(C)C)OC1=O [VALINOMYCIN]
Activity (A2780 [1]): tde
Activity (C6 [2]): Dose-dependent effect
Activity (C6 [3]): tde
IC50 (C6 [4]): 0.4 nM
IC50 (MCF7 [5]): 1770 nM
IC50 (HepG2 [6]): 0.8 nM
IC50 (A2780 [7]): 2180 nM
Activity (C6 [8]): Active
Activity (MCF7 [9]): 16%
Activity (MCF7 [10]): 18.15%
Activity (MCF7 [11]): 25.79%
Activity (MCF7 [12]): 56.07%
Ratio IC50 (C6 [22]): 3
Ratio IC50 (HepG2 [23]): 3
Ratio IC50 (A2780 [24]): 3
Ratio IC50 (A2780 [25]): 3
Activity (HepG2 [13]): tde
Activity (HepG2 [14]): Dose-dependent effect
Activity (MCF7 [15]): Dose-dependent effect
Activity (MCF7 [16]): tde
Activity (A2780 [17]): Dose-dependent effect
